Reference: ChEMBL document CHEMBL4152215, “Anti-leishmanial click modifiable thiosemicarbazones: Design, synthesis, biological evaluation and in silico studies” (Eur J Med Chem, 2018)

Legend:
Mus musculus [1] = test: Acute toxicity in mouse assessed as effect on spleen morphology at 125 mg/kg, po administered via gavage measured after 24 hrs and followed up to 7 days by histopathological analysis; format: organism-based; conditions: in vivo
How it was run: (§1)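 Male mice (25-30 g), six per group, fasted overnight and weighed before dosing. Compound suspended in aqueous 1% gum acacia and given by oral gavage in ascending doses of 25, 50, 75, 100 and 125 mg/kg/day (groups I-V). Vehicle group received gum acacia at up to 1 mL/100 g. Mortality recorded at 24 h and followed for seven days. Spleen, lung, liver and kidney examined.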

Leishmania major [2] = test: Antileishmanial activity against Leishmania major assessed as parasite survival at 0.25 uM after 48 hrs relative to control; format: functional
How it was run: (§2)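 L. major promastigotes in log phase (10⁶ parasites) pre-incubated with folic or folinic acid (20 or 100 µM), washed, resuspended in PBS for 1 h at room temperature, then returned to culture medium in 24-well plates. Compounds added at the fixed concentration, with trimethoprim at 100 µM. Incubated 48 h; living parasites counted per mL against untreated control wells.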

Mus musculus [3] = test: Acute toxicity in mouse assessed as effect on liver morphology at 125 mg/kg, po administered via gavage measured after 24 hrs and followed up to 7 days by histopathological analysis; format: organism-based; conditions: in vivo; how it was run: as §1
Mus musculus [4] = test: Acute toxicity in mouse assessed as effect on survival up to 75 mg/kg dosed via parenteral route measured up to 7 days; format: organism-based; conditions: in vivo, 168 h
How it was run: (§3)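 Groups of six mice dosed by intraperitoneal injection at 5, 10, 25, 50 and 75 mg/kg, with propylene glycol as vehicle and control. Spleen, lung, liver and kidney taken from the 75 mg/kg animals and examined for texture.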

Mus musculus [5] = test: Acute toxicity in mouse assessed as effect on spleen morphology at 75 mg/kg, ip measured up to 7 days by histopathological analysis; format: organism-based; conditions: in vivo, 168 h; how it was run: as §3
Leishmania major [6] = test: Antileishmanial activity against axenic amastigote form of Leishmania major assessed as parasite growth inhibition after 72 hrs by resazurin dye based assay; format: functional, organism-based
How it was run: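 Axenic L. major amastigotes, generated in RPMI-1640 with 10% heat-inactivated FCS, penicillin/streptomycin and L-glutamine, seeded at 2 x 10³ cells/ml onto serially diluted compound (0.04-10 final). Held at 31°C, 5% CO₂, humidified, for 72 h. Resazurin added at 68 h and read at 72 h (ex 530/em 590 nm). IC50 from sigmoidal dose-response curves; mean ± SEM, triplicate experiments in duplicate.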

Mus musculus [7] = test: Acute toxicity in mouse assessed as effect on kidney morphology at 125 mg/kg, po administered via gavage measured after 24 hrs and followed up to 7 days by histopathological analysis; format: organism-based; conditions: in vivo; how it was run: as §1
Leishmania major [8] = test: Antileishmanial activity against Leishmania major assessed as parasite survival at 0.25 uM after 48 hrs in presence of 100 uM folic acid relative to control; format: functional; how it was run: as §2
Mus musculus [9] = test: Acute toxicity in mouse assessed as induction of death at 25 to 125 mg/kg/day, po administered via gavage measured during 3 days post dose; format: organism-based; conditions: in vivo, 72 h; how it was run: as §1
Leishmania major [10] = test: Antileishmanial activity against Leishmania major assessed as parasite survival at 0.25 uM after 48 hrs in presence of 100 uM folinic acid relative to control; format: functional; how it was run: as §2
Mus musculus [11] = test: Acute toxicity in mouse up to 125 mg/kg/day, po administered via gavage measured after 24 hrs and followed up to 7 days; format: organism-based; conditions: in vivo; how it was run: as §1
[12] = Cytotoxicity against African green monkey Vero cells assessed as reduction in cell viability after 72 hrs by crystal violet staining based assay; conditions: chlorocebus sabaeus
How it was run: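 Vero cells seeded at 1×10^5 cells/well in MEM with 5% heat-inactivated FBS. Viability by crystal violet staining; CC50 from concentration-response. At least 3 separate experiments, each in duplicate.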

Leishmania major [13] = test: Antileishmanial activity against promastigote form of Leishmania major assessed as parasite growth inhibition after 48 hrs by alamar blue assay; format: functional, organism-based
Leishmania major [14] = test: Potency index, ratio of miltefosine IC50 to compound IC50 for antileishmanial activity axenic amastigote form of Leishmania major; format: functional
Mus musculus [15] = test: Acute toxicity in mouse assessed as effect on kidney morphology at 75 mg/kg, ip measured up to 7 days by histopathological analysis; format: organism-based; conditions: in vivo, 168 h; how it was run: as §3
Mus musculus [16] = test: Acute toxicity in mouse assessed as effect on lung morphology at 75 mg/kg, ip measured up to 7 days by histopathological analysis; format: organism-based; conditions: in vivo, 168 h; how it was run: as §3
Mus musculus [17] = test: Acute toxicity in mouse assessed as effect on liver morphology at 75 mg/kg, ip measured up to 7 days by histopathological analysis; format: organism-based; conditions: in vivo, 168 h; how it was run: as §3
Leishmania major [18] = test: Antileishmanial activity against Leishmania major assessed as parasite survival at 0.25 uM after 48 hrs in presence of 20 uM folinic acid relative to control; format: functional; how it was run: as §2
Leishmania major [19] = test: Antileishmanial activity against Leishmania major assessed as parasite survival at 0.25 uM after 48 hrs in presence of 20 uM folic acid relative to control; format: functional; how it was run: as §2
Mus musculus [20] = test: Acute toxicity in mouse assessed as effect on lung morphology at 125 mg/kg, po administered via gavage measured after 24 hrs and followed up to 7 days by histopathological analysis; format: organism-based; conditions: in vivo; how it was run: as §1
Mus musculus [21] = test: Acute toxicity in mouse assessed as effect on body weight at 25 to 125 mg/kg/day, po administered via gavage measured during 3 days post dose; format: organism-based; conditions: in vivo, 72 h; how it was run: as §1
[22] = Selectivity index, ratio of CC50 African green monkey Vero cells to IC50 for promastigote form of Leishmania major; format: toxicity; conditions: Vero cells versus Leishmania major promastigotes, read-out: Ratio CC50/IC50
How it was run: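 Selectivity index calculated as Vero CC50 (72 h crystal violet) divided by promastigote IC50.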

Leishmania major [23] = test: Antileishmanial activity against Leishmania major assessed as parasite survival at 0.16 uM after 48 hrs in presence of 100 uM folinic acid relative to control; format: functional; how it was run: as §2
Leishmania major [24] = test: Potency index, ratio of miltefosine IC50 to compound IC50 for antileishmanial activity promastigote form of Leishmania major; format: functional
Leishmania major [25] = test: Antileishmanial activity against Leishmania major assessed as parasite survival at 0.16 uM after 48 hrs in presence of 20 uM folinic acid relative to control; format: functional; how it was run: as §2
Leishmania major [26] = test: Antileishmanial activity against Leishmania major assessed as parasite survival at 0.16 uM after 48 hrs in presence of 20 uM folic acid relative to control; format: functional; how it was run: as §2
Leishmania major [27] = test: Antileishmanial activity against Leishmania major assessed as parasite survival at 0.16 uM after 48 hrs in presence of 100 uM folic acid relative to control; format: functional; how it was run: as §2
Leishmania major [28] = test: Antileishmanial activity against Leishmania major assessed as parasite survival at 0.16 uM after 48 hrs relative to control; format: functional; how it was run: as §2

C#CCOc1ccc(/C=N/NC(N)=S)cc1OC
Activity (Mus musculus [1]): Non-Toxic
Activity (Leishmania major [2]): 25%
Activity (Mus musculus [3]): Non-Toxic
Activity (Mus musculus [4]): Non-Toxic
Activity (Mus musculus [5]): Non-Toxic
IC50 (Leishmania major [6]): 1.4 µM
Activity (Mus musculus [7]): Non-Toxic
Activity (Leishmania major [8]): 97%
Activity (Mus musculus [9]): Non-Toxic
Activity (Leishmania major [10]): 98%
Activity (Mus musculus [11]): Non-Toxic
CC50 at 72 h [12]: 828 µM
IC50 (Leishmania major [13]): 0.227 µM
Ratio IC50 (Leishmania major [14]): 6
Activity (Mus musculus [15]): Non-Toxic
Activity (Mus musculus [16]): Non-Toxic
Activity (Mus musculus [17]): Non-Toxic
Activity (Leishmania major [18]): 90%
Activity (Leishmania major [19]): 89%
Activity (Mus musculus [20]): Non-Toxic
Activity (Mus musculus [21]): Non-Toxic
selectivity ratio [22]: 3640

COc1cc(/C=N\NC(N)=S)ccc1OCc1cn(CC(=O)c2ccc(Br)cc2)nn1
IC50 (Leishmania major [6]): 5.1 µM
IC50 (Leishmania major [13]): 3.97 µM

COc1cc(/C=N/NC(N)=S)ccc1OCc1cn(CC(=O)c2ccc(C)cc2)nn1
IC50 (Leishmania major [6]): 4.97 µM
IC50 (Leishmania major [13]): 4.82 µM

COc1ccc(/C=N\NC(N)=S)cc1OCc1cn(CC(=O)c2ccc(Cl)cc2)nn1
IC50 (Leishmania major [6]): 1.69 µM
IC50 (Leishmania major [13]): 0.798 µM
Ratio IC50 (Leishmania major [14]): 5

COc1cc(/C=N\NC(N)=S)ccc1OCc1cn(CC(=O)c2ccc(Cl)cc2)nn1
IC50 (Leishmania major [6]): 5.4 µM
IC50 (Leishmania major [13]): 4.76 µM

COc1ccc(/C=N/NC(N)=S)cc1OCc1cn(-c2ccc(S(N)(=O)=O)cc2)nn1
IC50 (Leishmania major [6]): 4.35 µM
IC50 (Leishmania major [13]): 4.38 µM

C/C(=N/NC(N)=S)c1ccc(OCc2cn(CC(=O)c3ccc(Br)cc3)nn2)cc1
Activity (Mus musculus [1]): Non-Toxic
Activity (Mus musculus [3]): Non-Toxic
Activity (Mus musculus [4]): Non-Toxic
Activity (Leishmania major [23]): 99%
Activity (Mus musculus [5]): Non-Toxic
IC50 (Leishmania major [6]): 1 µM
Activity (Mus musculus [7]): Non-Toxic
Activity (Mus musculus [9]): Non-Toxic
Activity (Mus musculus [11]): Non-Toxic
CC50 at 72 h [12]: 509 µM
Ratio IC50 (Leishmania major [24]): 55.6
Activity (Leishmania major [25]): 90%
Activity (Leishmania major [26]): 91%
Activity (Leishmania major [27]): 99%
Activity (Leishmania major [28]): 23%
IC50 (Leishmania major [13]): 0.14 µM
Ratio IC50 (Leishmania major [14]): 8
Activity (Mus musculus [15]): Non-Toxic
Activity (Mus musculus [16]): Non-Toxic
Activity (Mus musculus [17]): Non-Toxic
Activity (Mus musculus [20]): Non-Toxic
Activity (Mus musculus [21]): Non-Toxic
selectivity ratio [22]: 3630

COc1ccc(/C=N/NC(N)=S)cc1OCc1cn(CC(=O)c2ccc(F)cc2)nn1
IC50 (Leishmania major [6]): 4.83 µM
IC50 (Leishmania major [13]): 2.52 µM

C/C(=N/NC(N)=S)c1ccc(OCc2cn(-c3ccc(C(=O)O)cc3)nn2)cc1
IC50 (Leishmania major [6]): 6.04 µM
IC50 (Leishmania major [13]): 7.41 µM

COc1cc(/C=N/NC(N)=S)ccc1OCc1cn(CC(=O)c2ccc(F)cc2)nn1
IC50 (Leishmania major [6]): 6.46 µM
IC50 (Leishmania major [13]): 6.93 µM

COc1ccc(/C=N\NC(N)=S)cc1OCc1cn(CC(=O)c2ccccc2)nn1
IC50 (Leishmania major [6]): 4.38 µM
IC50 (Leishmania major [13]): 4.4 µM

COc1ccc(/C=N/NC(N)=S)cc1OCc1cn(CC(=O)c2ccc(C)cc2)nn1
IC50 (Leishmania major [6]): 2.18 µM
IC50 (Leishmania major [13]): 0.99 µM
Ratio IC50 (Leishmania major [14]): 4

COc1cc(/C=N/NC(N)=S)ccc1OCc1cn(-c2ccc(C(=O)O)cc2)nn1
IC50 (Leishmania major [6]): 5.6 µM
IC50 (Leishmania major [13]): 5.74 µM

COc1ccc(/C=N/NC(N)=S)cc1OCc1cn(-c2ccc(C(=O)O)cc2)nn1
IC50 (Leishmania major [6]): 4.78 µM
IC50 (Leishmania major [13]): 5 µM

COc1ccc(/C=N\NC(N)=S)cc1OCc1cn(CC(=O)c2ccc(Br)cc2)nn1
IC50 (Leishmania major [6]): 4.48 µM
IC50 (Leishmania major [13]): 5.69 µM

COc1cc(/C=N\NC(N)=S)ccc1OCc1cn(CC(=O)c2ccccc2)nn1
IC50 (Leishmania major [6]): 5.39 µM
IC50 (Leishmania major [13]): 4.87 µM

C/C(=N/NC(N)=S)c1ccc(OCc2cn(-c3ccc(S(N)(=O)=O)cc3)nn2)cc1
IC50 (Leishmania major [6]): 8.26 µM
IC50 (Leishmania major [13]): 6.79 µM

CCCCCCCCCCCCCCCCOP(=O)([O-])OCC[N+](C)(C)C [MILTEFOSINE]
IC50 (Leishmania major [6]): 8.09 µM
